Results taken from ChEMBL document CHEMBL3271959, “Comparative stereochemistry in the aziridine ring openings of N-methylmitomycin A and 7-methoxy-1,2-(N-methylaziridino)mitosene” (J Med Chem, 1977).
Active and inactive are the calls of the source. The calls are words filed in the database; no cut-off is given here.

Legend:
[1] = tested on: P388; experiment: Antitumor activity against mouse P388 cells allografted in CDF1 mouse assessed as mouse survival at 0.1 mg/kg/day administered qd on day 1 and 5 measured on day 5; assay type: functional, organism-based
In short: (§1)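 Male CDF1 mice were implanted intraperitoneally with 10^6 P388 ascites cells. Treatment was given once daily on days 1 and 5 only. Groups were six mice each. Median survival time was taken for each group.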

[2] = tested on: P388; experiment: Antitumor activity against mouse P388 cells allografted in CDF1 mouse assessed as mouse survival at 3.2 mg/kg/day administered qd on day 1 and 5 measured on day 5; assay type: functional, organism-based; in short: as §1
[3] = tested on: P388; experiment: Antitumor activity against mouse P388 cells allografted in CDF1 mouse assessed as mouse survival at 0.8 mg/kg/day administered qd on day 1 and 5 measured on day 5; assay type: functional, organism-based; in short: as §1
[4] = tested on: Enterobacteria phage lambda; experiment: Induction of lambda phage lytic activity in Escherichia coli W1709(lambda) assessed as ratio of plaques in treated culture to control at 0.05 ug/ml preincubated for 90 mins followed by heart infusion broth and glucose addition measured after 120 mins; assay type: functional
[5] = tested on: Mus musculus; experiment: Toxicity in CDF1 mouse allografted with mouse P388 cells assessed as change in weight at 1.6 mg/kg/day administered qd on day 1 and 5 (reference value: 3.4 g); assay type: organism-based; details: in vivo; in short: as §1
[6] = tested on: P388; experiment: Antitumor activity against mouse P388 cells allografted in CDF1 mouse assessed as mouse survival at 1.6 mg/kg/day administered qd on day 1 and 5 measured on day 5; assay type: functional, organism-based; in short: as §1
[7] = tested on: P388; experiment: Antitumor activity against mouse P388 cells allografted in CDF1 mouse assessed as mouse survival at 1.6 mg/kg/day administered qd on day 1 and 5 measured on day 30; assay type: functional, organism-based; in short: as §1
[8] = tested on: P388; experiment: Antitumor activity against mouse P388 cells allografted in CDF1 mouse assessed as mouse survival at 0.2 mg/kg/day administered qd on day 1 and 5 measured on day 30; assay type: functional, organism-based; in short: as §1
[9] = tested on: P388; experiment: Antitumor activity against mouse P388 cells allografted in CDF1 mouse assessed as effect on median survival time at 3.2 mg/kg/day administered qd on day 1 and 5 relative to control; assay type: functional; in short: as §1
[10] = tested on: Mus musculus; experiment: Toxicity in CDF1 mouse allografted with mouse P388 cells assessed as change in weight at 0.1 mg/kg/day administered qd on day 1 and 5 (reference value: 3.4 g); assay type: organism-based; details: in vivo; in short: as §1
[11] = tested on: P388; experiment: Antitumor activity against mouse P388 cells allografted in CDF1 mouse assessed as mouse survival at 0.4 mg/kg/day administered qd on day 1 and 5 measured on day 30; assay type: functional, organism-based; in short: as §1
[12] = tested on: P388; experiment: Antitumor activity against mouse P388 cells allografted in CDF1 mouse assessed as effect on median survival time at 0.2 mg/kg/day administered qd on day 1 and 5 relative to control; assay type: functional; in short: as §1
[13] = tested on: Mus musculus; experiment: Toxicity in CDF1 mouse allografted with mouse P388 cells assessed as change in weight at 3.2 mg/kg/day administered qd on day 1 and 5 (reference value: 3.4 g); assay type: organism-based; details: in vivo; in short: as §1
[14] = tested on: P388; experiment: Antitumor activity against mouse P388 cells allografted in CDF1 mouse assessed as effect on median survival time at 1.6 mg/kg/day administered qd on day 1 and 5 relative to control; assay type: functional; in short: as §1
[15] = tested on: P388; experiment: Antitumor activity against mouse P388 cells allografted in CDF1 mouse assessed as effect on median survival time at 0.8 mg/kg/day administered qd on day 1 and 5 relative to control; assay type: functional; in short: as §1
[16] = tested on: Enterobacteria phage lambda; experiment: Induction of lambda phage lytic activity in Escherichia coli W1709(lambda) assessed as ratio of plaques in treated culture to control at 0.003 ug/ml preincubated for 90 mins followed by heart infusion broth and glucose addition measured after 120 mins; assay type: functional
[17] = tested on: P388; experiment: Antitumor activity against mouse P388 cells allografted in CDF1 mouse assessed as effect on median survival time at 0.4 mg/kg/day administered qd on day 1 and 5 relative to control; assay type: functional; in short: as §1
[18] = tested on: Escherichia coli; experiment: Toxicity in Escherichia coli W1709(lambda) at 0.2 ug/ml; assay type: organism-based; details: in vivo
In short: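 Screened for induction of lytic activity by lambda-bacteriophage lysogenic in Escherichia coli, at 3.1, 0.8, 0.2, 0.05, 0.0125 and 0.003 ug/mL. The read-out was the ratio of plaques induced by the test compound to plaques in an untreated control. Wells where the compound was toxic to the culture were scored "T" instead of a ratio.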

[19] = tested on: Escherichia coli; experiment: Toxicity in Escherichia coli W1709(lambda) at 0.05 ug/ml; assay type: organism-based; details: in vivo
[20] = tested on: P388; experiment: Antitumor activity against mouse P388 cells allografted in CDF1 mouse assessed as mouse survival at 0.2 mg/kg/day administered qd on day 1 and 5 measured on day 5; assay type: functional, organism-based; in short: as §1
[21] = tested on: P388; experiment: Antitumor activity against mouse P388 cells allografted in CDF1 mouse assessed as mouse survival at 0.4 mg/kg/day administered qd on day 1 and 5 measured on day 5; assay type: functional, organism-based; in short: as §1
[22] = tested on: P388; experiment: Antitumor activity against mouse P388 cells allografted in CDF1 mouse assessed as effect on median survival time at 0.1 mg/kg/day administered qd on day 1 and 5 relative to control; assay type: functional; in short: as §1
[23] = tested on: Enterobacteria phage lambda; experiment: Induction of lambda phage lytic activity in Escherichia coli W1709(lambda) assessed as ratio of plaques in treated culture to control at 0.0125 ug/ml preincubated for 90 mins followed by heart infusion broth and glucose addition measured after 120 mins; assay type: functional
[24] = tested on: Mus musculus; experiment: Toxicity in CDF1 mouse allografted with mouse P388 cells assessed as change in weight at 0.8 mg/kg/day administered qd on day 1 and 5 (reference value: 3.4 g); assay type: organism-based; details: in vivo; in short: as §1
[25] = tested on: P388; experiment: Antitumor activity against mouse P388 cells allografted in CDF1 mouse assessed as mouse survival at 0.1 mg/kg/day administered qd on day 1 and 5 measured on day 30; assay type: functional, organism-based; in short: as §1
[26] = tested on: Mus musculus; experiment: Toxicity in CDF1 mouse allografted with mouse P388 cells assessed as change in weight at 0.2 mg/kg/day administered qd on day 1 and 5 (reference value: 3.4 g); assay type: organism-based; details: in vivo; in short: as §1
[27] = tested on: Mus musculus; experiment: Toxicity in CDF1 mouse allografted with mouse P388 cells assessed as change in weight at 0.4 mg/kg/day administered qd on day 1 and 5 (reference value: 3.4 g); assay type: organism-based; details: in vivo; in short: as §1
[28] = tested on: Enterobacteria phage lambda; experiment: Induction of lambda phage lytic activity in Escherichia coli W1709(lambda) assessed as ratio of plaques in treated culture to control at 3.1 ug/ml preincubated for 90 mins followed by heart infusion broth and glucose addition measured after 120 mins; assay type: functional
[29] = tested on: Enterobacteria phage lambda; experiment: Induction of lambda phage lytic activity in Escherichia coli W1709(lambda) assessed as ratio of plaques in treated culture to control at 0.8 ug/ml preincubated for 90 mins followed by heart infusion broth and glucose addition measured after 120 mins; assay type: functional
[30] = tested on: Escherichia coli; experiment: Toxicity in Escherichia coli W1709(lambda) at 3.1 ug/ml; assay type: organism-based; details: in vivo
[31] = tested on: Enterobacteria phage lambda; experiment: Induction of lambda phage lytic activity in Escherichia coli W1709(lambda) assessed as ratio of plaques in treated culture to control at 0.2 ug/ml preincubated for 90 mins followed by heart infusion broth and glucose addition measured after 120 mins; assay type: functional
[32] = tested on: Escherichia coli; experiment: Toxicity in Escherichia coli W1709(lambda) at 0.0125 ug/ml; assay type: organism-based; details: in vivo
[33] = tested on: P388; experiment: Antitumor activity against mouse P388 cells allografted in CDF1 mouse assessed as mouse survival at 0.8 mg/kg/day administered qd on day 1 and 5 measured on day 30; assay type: functional, organism-based; in short: as §1
[34] = tested on: P388; experiment: Antitumor activity against mouse P388 cells allografted in CDF1 mouse assessed as mouse survival at 3.2 mg/kg/day administered qd on day 1 and 5 measured on day 30; assay type: functional, organism-based; in short: as §1
[35] = tested on: P388; experiment: Antitumor activity against mouse P388 cells allografted in CDF1 mouse assessed as effect on median survival time at 6.4 mg/kg/day administered qd on day 1 and 5 relative to control; assay type: functional; in short: as §1
[36] = tested on: P388; experiment: Antitumor activity against mouse P388 cells allografted in CDF1 mouse assessed as mouse survival at 6.4 mg/kg/day administered qd on day 1 and 5 measured on day 5; assay type: functional, organism-based; in short: as §1
[37] = tested on: Escherichia coli; experiment: Toxicity in Escherichia coli W1709(lambda) at 0.8 ug/ml; assay type: organism-based; details: in vivo
[38] = tested on: P388; experiment: Antitumor activity against mouse P388 cells allografted in CDF1 mouse assessed as mouse survival at 6.4 mg/kg/day administered qd on day 1 and 5 measured on day 30; assay type: functional, organism-based; in short: as §1
[39] = tested on: Mus musculus; experiment: Toxicity in CDF1 mouse allografted with mouse P388 cells assessed as change in weight at 6.4 mg/kg/day administered qd on day 1 and 5 (reference value: 3.4 g); assay type: organism-based; details: in vivo; in short: as §1

SMILES	Activity [2]	Activity [3]	T/C [4]	Activity [5]	Activity [6]	Activity [7]	Activity [8]	T/C [9]	Activity [11]	T/C [12]	Activity [13]	T/C [14]	T/C [15]	T/C [16]	T/C [17]	Activity [20]	Activity [21]	T/C [23]	T/C [28]	T/C [29]	other results
CO[C@@]12[C@H](COC(N)=O)C3=C(C(=O)C(C)=C(N)C3=O)N1C[C@@H]1N[C@@H]12 [MITOMYCIN]	Active	Active	17.6	0.1 g	Active	inactive	inactive	270%	inactive	125%	-2.3 g	175%	175%	2.7	130%	Active	Active	6.6	–	–	Activity [1]: Active; Activity [10]: 0 g; Activity [18]: Toxic; Activity [19]: Toxic; T/C [22]: 120%; Activity [24]: -0.8 g; Activity [25]: inactive; Activity [26]: 0.3 g; Activity [27]: 0 g
CN[C@@H]1Cn2c3c(c(COC(N)=O)c2[C@H]1O)C(=O)C(OC)=C(C)C3=O (relative stereo)	–	–	–	–	–	–	–	–	–	–	–	–	–	–	–	–	–	–	7	2.4	–
CN[C@@H]1Cn2c3c(c(COC(N)=O)c2[C@@H]1O)C(=O)C(OC)=C(C)C3=O (relative stereo)	–	–	–	–	–	–	–	–	–	–	–	–	–	–	–	–	–	–	22.4	4.4	Activity [30]: Toxic; T/C [31]: 2
COC1=C(C)C(=O)c2c(c(COC(N)=O)c3n2CCC3O)C1=O (racemic)	–	–	–	–	–	–	–	–	–	–	–	–	–	–	–	–	–	–	6.9	2.9	–
COC1=C(C)C(=O)C2=C(C1=O)[C@@H](COC(N)=O)[C@@]1(OC)[C@H]3N[C@H]3CN21 [MITOMYCIN A]	Active	Active	–	-3.1 g	Active	inactive	inactive	180%	inactive	130%	-2.1 g	165%	155%	7.4	140%	Active	Active	31.1	–	–	Activity [1]: Active; Activity [10]: 0.3 g; Activity [32]: Toxic; Activity [19]: Toxic; Activity [33]: inactive; T/C [22]: 120%; Activity [24]: -2.6 g; Activity [34]: inactive; Activity [25]: inactive; Activity [26]: 0.1 g; Activity [27]: -0.4 g
COC1=C(C)C(=O)c2c(c(COC(N)=O)c3n2C[C@H]2[C@@H]3N2C)C1=O (some centres not stated)	–	–	3.4	–	–	–	–	–	–	–	–	–	–	0.8	–	–	–	3	35.4	38.8	Activity [30]: Toxic
COC1=C(C)C(=O)C2=C(C1=O)[C@@H](COC(N)=O)[C@@]1(OC)[C@@H]3[C@H](CN21)N3C (some centres not stated) [N-METHYL-MITOMYCIN A]	Active	Active	8.2	-1.6 g	Active	inactive	inactive	180%	inactive	115%	-3.1 g	145%	145%	1.8	130%	Active	Active	3.7	–	–	T/C [35]: 165%; T/C [31]: 21.2; Activity [36]: Active; Activity [37]: Toxic; Activity [33]: inactive; Activity [38]: inactive; Activity [39]: -2.4 g; Activity [24]: -0.3 g; Activity [26]: 0.3 g; Activity [27]: 0.9 g
